Tests used:
[1] = Ratio of IC50 for dark toxicity in human Hep2 cells to IC50 for phototoxicity in human Hep2 cells; type: cell-based; conditions: HEp-2 cells, read-out: Ratio IC50
[2] = Dark toxicity in human Hep2 cells after 24 hrs by Cell Titre Blue assay; type: cell-based; conditions: HEp-2 cells
In short: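 HEp2 cells seeded 15,000/well. Compound at 12.5–400 μM (vehicle DMSO/Cremophor EL) for 24 h at 37 °C in the dark, five replicates per concentration. Washed, then 20% Cell Titer Blue for 4 h. Fluorescence read at 570/615 nm as % viable cells, IC50 taken from dose–response curves.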

HEp-2 = test: Phototoxicity in human Hep2 cells incubated for 24 hrs followed by 1.5 J/cm'2 light irradiation for 20 mins measured after 24 hrs by Cell Titre Blue assay; type: functional, cell-based; conditions: HEp-2, light or radiation study
In short: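 HEp2 cells given 3.125–200 μM compound for 24 h at 37 °C, then washed and refed. Irradiated on ice for 20 min with a 100 W halogen lamp through a 610 nm long-pass filter and a water IR filter, about 1.5 J/cm². After 24 h more, 20% Cell Titer Blue for 4 h, read at 570/615 nm. IC50 from dose–response curves.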

[3] = Induction of singlet oxygen generation assessed as decrease in DPBF absorbance at 5 uM followed by 71 W light irradiation for 1 hr by spectrophotometry; type: physicochemical
In short: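 Compound at 5 μM with 50 μM DPBF in DMSO, 2 mL, irradiated 1 h with a 71 W source through a 500 nm long-pass filter. DPBF absorbance at 410 nm sampled every 15 min. Rate of absorbance decrease referenced to methylene blue at equal concentration.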

[4] = Cellular uptake in human Hep2 cell mitochondria at 10 uM after 24 hrs by micro plate reader analysis; type: ADME; conditions: hep-2, 24 h
In short: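 HEp2 cells (DMEM:AMEM 50:50, 10% FBS) seeded 15,000/well, grown overnight, then given 10 μM compound in medium with 5% FBS for 0–24 h. Washed with PBS, lysed in 0.25% Triton X-100. Compound fluorescence read at 355/520 nm against standard curve, cell number by CyQuant at 485/520 nm. Uptake given per cell.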

| SMILES | selectivity ratio [1] | IC50 at 24 h [2] [µM] | IC50 (HEp-2) [µM] | Activity [3] | Drug uptake [4] |
| --- | --- | --- | --- | --- | --- |
| COC(=O)c1ccc(C2=C3C(C)=CC(C)=[N+]3[B-](F)(F)n3c(C)cc(C)c32)cc1 | > 4 | > 400 | > 100 | – | – |
| CC1=CC(C)=[N+]2C1=C(c1cccs1)c1c(C)cc(C)n1[B-]2(F)F | > 3 | > 300 | > 100 | – | – |
| CC1=CC(C)=[N+]2C1=C(c1ccc(-c3cccs3)s1)c1c(C)cc(C)n1[B-]2(F)F | > 4 | > 400 | > 100 | – | – |
| CC1=CC(C)=[N+]2C1=C(c1ccc(-c3ccc(Br)s3)s1)c1c(C)cc(C)n1[B-]2(F)F | > 3.5 | > 300 | 82 | – | – |
| CC1=C(I)C(C)=[N+]2C1=C(c1ccccc1)c1c(C)c(I)c(C)n1[B-]2(F)F | > 15 | > 400 | 27 | Active | Active |
| COc1cc(OC)cc(C2=C3C(C)=C(I)C(C)=[N+]3[B-](F)(F)n3c(C)c(I)c(C)c32)c1 | > 100 | > 400 | 4 | Active | Active |
| CC1=C(I)C(C)=[N+]2C1=C(c1cc(C(C)(C)C)cc(C(C)(C)C)c1)c1c(C)c(I)c(C)n1[B-]2(F)F | > 2 | > 400 | > 200 | – | – |
| COc1ccc(C2=C3C(C)=C(I)C(C)=[N+]3[B-](F)(F)n3c(C)c(I)c(C)c32)cc1OC | > 53 | > 400 | 7.5 | Active | Active |
| COC(=O)c1ccc(C2=C3C(C)=C(I)C(C)=[N+]3[B-](F)(F)n3c(C)c(I)c(C)c32)cc1 | > 2 | > 400 | > 200 | – | – |
| CC1=C(I)C(C)=[N+]2C1=C(c1ccc(Br)cc1)c1c(C)c(I)c(C)n1[B-]2(F)F | > 15 | > 400 | 28 | – | Active |
| CC1=C(I)C(C)=[N+]2C1=C(c1cccs1)c1c(C)c(I)c(C)n1[B-]2(F)F | > 30 | > 400 | 14 | Active | Active |
| CC1=C(I)C(C)=[N+]2C1=C(c1ccc(-c3cccs3)s1)c1c(C)c(I)c(C)n1[B-]2(F)F | > 2 | > 400 | > 200 | – | – |
| CC1=C(I)C(C)=[N+]2C1=C(c1ccc(Br)s1)c1c(C)c(I)c(C)n1[B-]2(F)F | > 2 | > 400 | > 200 | – | – |
| CC1=C(I)C(C)=[N+]2C1=C(c1ccc(-c3ccc(Br)s3)s1)c1c(C)c(I)c(C)n1[B-]2(F)F | 2.3 | 8 | 3.5 | Active | Active |
| CC1=C(I)C(C)=[N+]2C1=C(c1c(F)c(F)c(F)c(F)c1F)c1c(C)c(I)c(C)n1[B-]2(F)F | > 2 | > 400 | > 200 | – | – |

— ChEMBL document CHEMBL2417461, “Spectroscopic, computational modeling and cytotoxicity of a series of meso-phenyl and meso-thienyl-BODIPYs” (Bioorg Med Chem, 2013)
